Results taken from ChEMBL document CHEMBL1146825, “Triaryl methane derivatives as antiproliferative agents” (Bioorg Med Chem Lett, 2004).

Columns and labels:
NIH3T3 [1] = assay: Mitogen-induced cell proliferation assay to evaluate the antiproliferative effect in NIH 3T3 cells; assay type: functional, cell-based; settings: Mus musculus
Summary of the method: (§1)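 NIH 3T3 mouse fibroblasts given a mitogenic stimulus (e.g. PDGF or bFGF) for 10 h, then [3H]thymidine added. Cultured a further 21 h at 37 C, 5% CO2, then washed four times with DME. Acid-precipitable radioactivity extracted with cold 10% TCA, neutralized with 0.3 N NaOH, and counted by scintillation.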

NIH3T3 [2] = assay: Percent inhibition at 10 uM determined against mouse NIH 3T3 cells; assay type: functional; summary of the method: as §1
NCI-H460 [3] = assay: Effect of 50 uM compound on NCI-H460 non-small cell lung cancer cells cycle progression in G0G1 phase by flow cytometry; assay type: functional, Homo sapiens
Summary of the method: (§2)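 NCI-H460 cells serum-starved 56 h, then released into complete medium containing compound (25 or 50 uM) or 0.1% DMSO vehicle for 16 h. Harvested, washed in cold PBS, fixed in 70% ethanol at 4 C for at least 4 h. Treated with ribonuclease and propidium iodide 30 min at 37 C. DNA content read by flow cytometry; percent of cells in G0-G1, S and G2-M.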

NCI-H460 [4] = assay: Effect of 50 uM compound on NCI-H460 non-small cell lung cancer cells cycle progression in S phase by flow cytometry; assay type: functional, Homo sapiens; summary of the method: as §2
NCI-H460 [5] = assay: Effect of 25 uM compound on NCI-H460 non-small cell lung cancer cells cycle progression in S phase by flow cytometry; assay type: functional, Homo sapiens; summary of the method: as §2
NCI-H460 [6] = assay: Effect of 25 uM compound on NCI-H460 non-small cell lung cancer cells cycle progression in G0G1 phase by flow cytometry; assay type: functional, Homo sapiens; summary of the method: as §2
NCI-H460 [7] = assay: Effect of 50 uM compound on NCI-H460 non-small cell lung cancer cells cycle progression in G2-M phase by flow cytometry; assay type: functional, Homo sapiens; summary of the method: as §2
NCI-H460 [8] = assay: Effect of 25 uM compound on NCI-H460 non-small cell lung cancer cells cycle progression in G2M phase by flow cytometry; assay type: functional, Homo sapiens; summary of the method: as §2

SMILES | IC50 (NIH3T3 [1]) [µM] | also measured
OC(c1ccccc1)(c1ccccc1)c1ccccc1Cl | 2.1 | 
OC(c1ccccc1)(c1ccc(Br)cc1)c1ccc(Br)cc1 | 0.5 | 
OC(c1ccccc1)(c1ccccc1)C1CCCCC1 | 9.5 | 
N#CC(c1ccccc1)(c1ccccc1)C1CCCCC1 | 0.9 | 
CCOC(=O)C(c1ccccc1)(c1ccccc1)N1CCCCC1 | 2.2 | 
CCOC(c1ccccc1)(c1ccccc1)c1ccc(-c2ccccc2)cc1 | 2.2 | inhibition at 10 µM (NIH3T3 [2]): 99%
OC(Cc1ccccc1)(c1ccccc1)c1ccccc1 | 0.4 | Cell (NCI-H460 [3]): 69.91%; Cell (NCI-H460 [4]): 25.09%; Cell (NCI-H460 [5]): 44.63%; inhibition at 10 µM (NIH3T3 [2]): 98%; Cell (NCI-H460 [6]): 46.8%; Cell (NCI-H460 [7]): 5%; Cell (NCI-H460 [8]): 8.57%
OC(c1ccccc1)(c1ccccc1)c1ccc(Cl)cc1 | 0.8 | 
N#CC(c1ccccc1)(c1ccccc1)c1ccccc1Cl | 2.2 | 
OC(c1ccccc1)(c1ccccc1)c1cccc2ccccc12 | 1.6 | 
Oc1ccccc1C(O)(c1ccccc1)c1ccccc1Cl (stereo not given) | 1 | inhibition at 10 µM (NIH3T3 [2]): 99%
Nc1ccc(C(O)(c2ccc(N)cc2)c2ccc(N)cc2)cc1 | 0.2 | 
OC(c1ccccc1)(c1ccccc1)c1ccc(C(F)(F)F)cc1 | 3.1 | 
O=C(O)CC(c1ccccc1)(c1ccccc1)c1ccccc1Cl | 1.2 | 
N#CC(c1ccccc1)(c1ccccc1)c1ccc([N+](=O)[O-])cc1 | 1.7 | 
Cc1ccc(C(O)(c2ccc(C)cc2)c2ccc(C)cc2)cc1 | 3 | 
O=[N+]([O-])c1ccc(C(O)(c2ccccc2)c2ccccc2)c(Cl)c1 | 0.3 | inhibition at 10 µM (NIH3T3 [2]): 94%
Clc1ccccc1C(c1ccccc1)c1ccccc1 [2-CHLOROPHENYL-BISPHENYLMETHANE(MAJOR)] | 3.9 | 
OC(c1ccccc1)(c1ccccc1)c1ccccc1 [TRIPHENYLMETHANOL] | 2 | inhibition at 10 µM (NIH3T3 [2]): 99%
